Results reported in ChEMBL document CHEMBL1828531, “Pyrazol-3-propanoic acid derivatives as novel inhibitors of leukotriene biosynthesis in human neutrophils” (Eur J Med Chem, 2011).

Assays:
[1] = molecular target: T1, Polyunsaturated fatty acid lipoxygenase ALOX12 (Homo sapiens, UniProt P18054); test: Inhibition of 12-Lipoxygenase-mediated 12-HETE in human neutrophil after 15 mins by HPLC analysis
T1 sequence (P18054 whole entry): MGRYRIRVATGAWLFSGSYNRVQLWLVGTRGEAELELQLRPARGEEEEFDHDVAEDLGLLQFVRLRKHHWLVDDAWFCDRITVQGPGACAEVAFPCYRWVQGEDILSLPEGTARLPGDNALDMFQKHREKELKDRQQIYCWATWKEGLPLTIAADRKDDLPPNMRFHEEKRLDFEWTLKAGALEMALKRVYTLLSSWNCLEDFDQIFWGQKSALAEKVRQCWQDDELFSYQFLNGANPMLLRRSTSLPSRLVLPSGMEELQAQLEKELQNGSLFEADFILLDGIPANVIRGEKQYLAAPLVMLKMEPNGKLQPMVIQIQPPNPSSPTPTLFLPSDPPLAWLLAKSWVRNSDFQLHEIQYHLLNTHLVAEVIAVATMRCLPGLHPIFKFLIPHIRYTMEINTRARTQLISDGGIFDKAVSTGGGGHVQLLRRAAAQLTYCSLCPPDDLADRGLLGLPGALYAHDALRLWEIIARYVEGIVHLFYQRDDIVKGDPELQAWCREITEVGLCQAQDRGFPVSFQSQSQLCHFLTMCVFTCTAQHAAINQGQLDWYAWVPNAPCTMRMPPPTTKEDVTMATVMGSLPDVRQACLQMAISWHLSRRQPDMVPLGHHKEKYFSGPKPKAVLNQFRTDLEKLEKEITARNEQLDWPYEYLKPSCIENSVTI
Summary of the method: (§1)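 Freshly isolated human blood neutrophils, 5 × 10^6/mL in PBS pH 7.4 with 1 mg/mL glucose and 1 mM CaCl2, preincubated with compound 15 min at RT. Stimulated with 2.5 µM A23187 plus 20 µM AA for 10 min at 37 °C. Stopped with methanol/HCl, PGB1 internal standard. 12-HETE or 15-HETE measured by HPLC. Residual activity tested at 30 µM.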

[2] = molecular target: T2, Polyunsaturated fatty acid lipoxygenase ALOX12 (Homo sapiens) (UniProt P18054); test: Inhibition of 12-Lipoxygenase-mediated 12-HETE in human neutrophil assessed as residual activity at 30 uM after 15 mins by HPLC analysis; summary of the method: as §1
T2 sequence (whole entry): T1 sequence (P18054 whole entry)

[3] = molecular target: T3, Polyunsaturated fatty acid 5-lipoxygenase (Homo sapiens) (UniProt P09917); test: Inhibition of recombinant human 5-Lipoxygenase expressed in Escherichia coli lysate assessed as residual activity at 10 uM after 10 mins by HPLC analysis
T3 sequence (whole entry): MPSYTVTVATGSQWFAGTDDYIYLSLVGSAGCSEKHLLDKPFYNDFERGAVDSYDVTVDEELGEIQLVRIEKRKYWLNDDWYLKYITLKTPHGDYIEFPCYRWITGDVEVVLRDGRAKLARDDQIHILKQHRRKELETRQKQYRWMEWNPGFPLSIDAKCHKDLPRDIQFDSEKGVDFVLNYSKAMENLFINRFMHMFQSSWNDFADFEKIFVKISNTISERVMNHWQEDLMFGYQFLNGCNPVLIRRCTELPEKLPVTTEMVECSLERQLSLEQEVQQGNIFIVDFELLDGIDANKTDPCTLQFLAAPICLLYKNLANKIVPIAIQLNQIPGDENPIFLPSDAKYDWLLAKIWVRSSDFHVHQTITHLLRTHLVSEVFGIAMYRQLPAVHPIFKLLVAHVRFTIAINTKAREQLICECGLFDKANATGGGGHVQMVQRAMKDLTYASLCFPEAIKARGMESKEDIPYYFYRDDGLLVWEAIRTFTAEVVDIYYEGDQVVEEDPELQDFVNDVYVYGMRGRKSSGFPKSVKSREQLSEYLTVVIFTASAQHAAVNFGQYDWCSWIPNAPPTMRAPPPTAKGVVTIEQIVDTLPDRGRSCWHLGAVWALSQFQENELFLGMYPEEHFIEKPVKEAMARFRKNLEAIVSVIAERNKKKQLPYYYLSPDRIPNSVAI
Summary of the method: (§2)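 Human 5-LO expressed at 30 °C in E. coli MV1190 (pT3-5LO); lysate 40,000 g supernatant in PBS pH 7.4 with 1 mM EDTA. Preincubated with compound 10 min at 4 °C, warmed 30 s at 37 °C. Started with 2 mM CaCl2 plus 20 µM AA, 10 min at 37 °C. Methanol stop, HPLC. Residual % versus 0.3% DMSO vehicle, n = 3–5.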

[4] = molecular target: T3, Polyunsaturated fatty acid 5-lipoxygenase (Homo sapiens); test: Inhibition of recombinant human 5-Lipoxygenase expressed in Escherichia coli lysate assessed as residual activity using arachidonic acid as substrate at 10 uM after 10 mins by HPLC analysis; summary of the method: as §2
[5] = Inhibition of mPGES1-mediated PGE2 production in IL1-beta stimulated human A549 cells after 15 mins; type: cell-based; details: A549, 0.25 h
Summary of the method: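 Microsomes from IL-1β (1 ng/ml, 72 h) stimulated A549 cells, diluted in 0.1 M potassium phosphate pH 7.4 with 2.5 mM glutathione. Compound or 1% DMSO added, 15 min at 4 °C. Started with 20 µM PGH2 (final), 1 min at 4 °C. Stopped with FeCl2/citric acid containing 11β-PGE2 internal standard. PGE2 by RP-C18 solid-phase extraction and peak integration.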

[6] = molecular target: T4, Polyunsaturated fatty acid lipoxygenase ALOX15 (Homo sapiens, UniProt P16050); test: Inhibition of 15-Lipoxygenase-mediated 15-HETE in human neutrophil after 15 mins by HPLC analysis; summary of the method: as §1
T4 sequence (P16050 whole entry): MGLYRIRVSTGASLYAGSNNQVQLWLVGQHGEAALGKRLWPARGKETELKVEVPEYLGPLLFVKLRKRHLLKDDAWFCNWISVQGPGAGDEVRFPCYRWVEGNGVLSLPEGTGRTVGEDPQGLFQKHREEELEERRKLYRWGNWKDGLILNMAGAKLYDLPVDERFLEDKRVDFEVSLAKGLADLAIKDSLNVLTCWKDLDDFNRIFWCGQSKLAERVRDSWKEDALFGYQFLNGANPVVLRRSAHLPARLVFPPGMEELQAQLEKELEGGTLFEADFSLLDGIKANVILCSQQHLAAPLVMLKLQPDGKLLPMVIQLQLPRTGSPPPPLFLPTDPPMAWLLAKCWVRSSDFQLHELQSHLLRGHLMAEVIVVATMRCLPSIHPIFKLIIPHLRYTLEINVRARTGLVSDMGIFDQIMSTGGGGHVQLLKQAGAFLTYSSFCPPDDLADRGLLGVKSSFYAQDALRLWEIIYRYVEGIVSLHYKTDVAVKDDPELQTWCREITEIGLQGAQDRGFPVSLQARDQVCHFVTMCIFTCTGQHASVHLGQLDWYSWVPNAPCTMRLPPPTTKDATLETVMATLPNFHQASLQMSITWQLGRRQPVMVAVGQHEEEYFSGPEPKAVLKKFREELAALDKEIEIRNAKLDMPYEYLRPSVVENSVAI

[7] = molecular target: T5, Polyunsaturated fatty acid lipoxygenase ALOX15 (Homo sapiens) (UniProt P16050); test: Inhibition of 15-Lipoxygenase-mediated 15-HETE in human neutrophil assessed as residual activity at 30 uM after 15 mins by HPLC analysis; summary of the method: as §1
T5 sequence (whole entry): T4 sequence (P16050 whole entry)

Row | IC50 [1] [µM] | Activity [2] [%] | Activity [3] [%] | Activity [4] [%] | IC50 [5] [µM] | IC50 [6] [µM] | Activity [7] [%] | SMILES
1 | > 10 | 118 | 85.6 | 62.9 | > 10 | > 10 | 261 | Cc1ccc(-c2cc(CCC(=O)N3CCN(Cc4ccc(C(C)(C)C)cc4)CC3)nn2-c2ccccc2)cc1
2 | > 10 | 91.9 | 69.9 | 55.9 | > 10 | > 10 | 149 | CCOC(=O)C1CCN(C(=O)CCc2cc(-c3ccc(C)cc3)n(-c3ccc4ccccc4n3)n2)CC1
3 | > 10 | 77.1 | 92.7 | 83.4 | > 10 |  |  | Cc1ccc(-c2cc(CCC(=O)Oc3ccc(C(C)C)cc3)nn2-c2ccc(Cl)nn2)cc1
4 | > 10 | 111 | 51.5 | 115 | > 10 | > 10 | 145 | Cc1ccc(-c2cc(CCC(=O)N3CCN(Cc4ccc(C(C)(C)C)cc4)CC3)nn2-c2ccc3ccccc3n2)cc1
5 | > 10 | 98 | 102 | 79.5 | > 10 | > 10 | 196 | CCOC(=O)C1CCN(C(=O)CCc2cc(-c3ccc(C)cc3)n(-c3ccccc3)n2)CC1
6 | > 10 | 103 | 55.3 | 103 | > 10 | > 10 | 175 | CC(C)(C)c1ccc(CN2CCN(C(=O)CCc3cc(-c4ccc(F)cc4)n(-c4ccc(Cl)nn4)n3)CC2)cc1
7 | > 10 | 90.4 | 72.6 | 84 | > 10 | > 10 | 71 | CCOC(=O)C1CCN(C(=O)CCc2cc(-c3ccc(C(F)(F)F)cc3)n(-c3ccc(Cl)nn3)n2)CC1
8 | > 10 | 67.2 | 95.3 | 92.6 | > 10 | > 10 | 124 | Cc1ccc(-c2cc(CCC(=O)Oc3ccc(C(C)C)cc3)nn2-c2ccccc2)cc1
9 | > 10 | 67.8 | 79.6 | 86.1 | > 10 | > 10 | 92 | Cc1ccc(-c2cc(CCC(=O)Oc3ccc(C(C)C)cc3)nn2-c2ccc3ccccc3n2)cc1
